Values after ≈ are worked out from the molar mass of the structure shown.

In the assay the test system is Mycobacterium tuberculosis. The assay can be described thus: Antimycobacterial activity against Mycobacterium tuberculosis H37Rv ATCC 27294 after 7 days by REMA assay. The class given is functional. The note with it: H37Rv ATCC 27294, 168 h. A digest of the protocol: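 MIC by resazurin microtiter assay. Bacteria suspended in sterile water with glass beads, vortexed, turbidity set to McFarland tube 1 (3.2 × 10^6 CFU/mL), then diluted 1:20 in Middlebrook 7H9. Compounds in DMSO, two-fold serial dilutions (100.0-3.2 µg/mL) in 7H9 with 10% OADC. Incubated 37 °C for 7 days, resazurin added, further 2 days at 37 °C. MIC read from colour change.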
For the compound `CCCCCCCCCCCCCCCC(=O)NNC(=O)c1ccncc1`, it took 0.015 µg/mL (≈ 0.0399 µM) to inhibit growth (MIC).
Regarding `CCCCCCCCCCCCCCCCCC(=O)NNC(=O)c1ccncc1`, 0.03 µg/mL (≈ 0.0743 µM) was the least that counted as inhibitory (MIC).
Next, `CCCCCCCC/C=C\CCCCCCCC(=O)NNC(=O)c1ccncc1`: 0.015 µg/mL (≈ 0.0374 µM); `CCCCCCCC/C=C/CCCCCCCC(=O)NNC(=O)c1ccncc1`: 0.03 µg/mL (≈ 0.0747 µM).
On to `CCCCCC[C@@H](O)C/C=C\CCCCCCCC(=O)NNC(=O)c1ccncc1`, for which the lowest concentration to inhibit growth (MIC) was 0.03 µg/mL (≈ 0.0718 µM).
Turning to `CCCCC/C=C\C/C=C\CCCCCCCC(=O)NNC(=O)c1ccncc1`, it took 0.125 µg/mL (≈ 0.313 µM) to inhibit growth (MIC).
For the compound `CC/C=C\C/C=C\C/C=C\CCCCCCCC(=O)NNC(=O)c1ccncc1`, the MIC (in general, the smallest concentration in the dilution series that meets the test's criterion for growth inhibition) amounted to 0.06 µg/mL (≈ 0.151 µM).
The same measure for `NNC(=O)c1ccncc1` [ISONIAZID]: 0.06 µg/mL (≈ 0.438 µM); for `CCCCCCCC/C=C\CCCCCCCC(=O)O` [OLEIC ACID]: 100 µg/mL (≈ 354 µM).
Next, `CCCCCCCC/C=C\CCCCCCCC(=O)NN` [OLEOHYDRAZIDE]: 50 µg/mL (≈ 169 µM); `CO[C@H]1/C=C/O[C@@]2(C)Oc3c(C)c(O)c4c(O)c(c(/C=N/N5CCN(C)CC5)c(O)c4c3C2=O)NC(=O)/C(C)=C\C=C\[C@H](C)[C@H](O)[C@@H](C)[C@@H](O)[C@@H](C)[C@H](OC(C)=O)[C@@H]1C` [RIFAMPIN]: 0.03 µg/mL (≈ 0.0365 µM).

The values above are taken from ChEMBL document CHEMBL2440109, “Synthesis and antimycobacterial activity of isoniazid derivatives from renewable fatty acids” (2013).
